Reference: ChEMBL document CHEMBL4229335 (Eur J Med Chem, 2018)

Columns and labels:
HL-60 = assay: Antiproliferative activity against human HL60 cells after 72 hrs by MTT assay; assay type: functional, cell-based; conditions: HL-60, 72 h
In short: (§1)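 MTT assay with 72 h exposure to graded concentrations in triplicate. MTT solution then DMSO were added, followed by 10 min at room temperature, with absorbance read at 490 nm. IC50 is reported as the mean of three independent experiments. 5-FU served as positive control.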

PC-3 = assay: Antiproliferative activity against human PC3 cells after 72 hrs by MTT assay; assay type: functional, cell-based; conditions: PC-3, 72 h; in short: as §1
Bel-7402 = assay: Antiproliferative activity against human Bel7402 cells after 72 hrs by MTT assay; assay type: functional, cell-based; conditions: Bel-7402, 72 h; in short: as §1
Bel7402/5-FU = assay: Antiproliferative activity against human Bel7402/5-FU cells after 72 hrs by MTT assay; assay type: functional, cell-based; in short: as §1
L02 = assay: Antiproliferative activity against human LO2 cells after 72 hrs by MTT assay; assay type: cell-based; conditions: L02, 72 h; in short: as §1
[1] = Selectivity index, ratio of IC50 for human LO2 cells to IC50 for human Bel7402 cells; assay type: toxicity; conditions: LO2 cells versus Bel7402 cells, read-out: Ratio IC50
In short: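 SI was calculated as IC50 in L-02 normal liver cells divided by IC50 in Bel-7402 cells, both from the 72 h MTT assay.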

| Compound | IC50 (HL-60) [µM] | IC50 (PC-3) [µM] | IC50 (Bel-7402) [µM] | IC50 (Bel7402/5-FU) [µM] | IC50 (L02) [µM] | selectivity ratio [1] |
| --- | --- | --- | --- | --- | --- | --- |
| C=C1C(=O)[C@@]23C(=O)O[C@H]4CCC(C)(C)[C@H]5C(=O)OC[C@@]45[C@@H]2CC[C@@H]1[C@H]3OC(=O)CCCc1ccc(N(CCCl)CCCl)cc1 | 9.94 | 5.5 | 3.06 | 15.6 | 49.8 | 16.3 |
| COC(=O)[C@H](Cc1ccc(N(CCCl)CCCl)cc1)NC(=O)CCC(=O)O | 12.4 | 57.3 | 46.5 | > 100 | 68.6 | 1.5 |
| C=C1C(=O)[C@]23[C@H](O)[C@H]1CC[C@H]2[C@@]12CO[C@]3(O)[C@@H](O)[C@@H]1C(C)(C)CC[C@@H]2O [ORIDONIN] | 14.3 | 11 | 7.36 | 10.5 | 18.9 | 2.6 |
| C=C1C(=O)[C@@]23C(=O)O[C@H]4CCC(C)(C)[C@H]5C(=O)OC[C@@]45[C@@H]2CC[C@@H]1[C@H]3O | 20.6 | 22.6 | – | 19.6 | 25.5 | 1.6 |
| O=c1[nH]cc(F)c(=O)[nH]1 [FLUOROURACIL] | – | – | – | > 80 | – | – |
| C=C1C(=O)[C@@]23C(=O)O[C@H]4CCC(C)(C)[C@H]5C(=O)OC[C@@]45[C@@H]2CC[C@@H]1[C@H]3OC(=O)CCC(=O)N[C@@H](Cc1ccc(N(CCCl)CCCl)cc1)C(=O)OC | 18.5 | > 100 | 6.5 | 12.8 | > 100 | – |
